Values joined by “and” are separate entries in the source; they are usually repeats but may differ in a detail not shown here. Equal entries are not always repeated.
Tests used:
[1] = Sedimentation coefficient of the free proteins; assay type: physicochemical; conditions: low salt buffer: 5 mM potassium phosphate, pH 7.4, 5 mM NaCl, 8% (w/v) glycerol, 0.5 mM DTT; 20°C, 50 000 rpm
How it was run: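 Sedimentation velocity in double-sector cells, recording 280 nm absorbance versus radial position. Samples were full-length DnaG, DnaG-N (residues 1–433), DnaG-C (434–581) and E. coli SSB. Concentrations came from 280 nm extinction coefficients. Data were evaluated as c(s) distributions in SEDFIT.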

DnaG-C [2] = test: Isothermal titration calorimetry of DnaG-C with SSB-Carb peptide; assay type: binding, Escherichia coli; conditions: for binding (association) constant KA by ITC: model of n identical independent sites
DnaG-C [3] = test: NMR titration; assay type: binding, Escherichia coli; conditions: 300 µM 15N-DnaG-C titrated with SSB-Carb, 295 K, 600 MHz
How it was run: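 15N-DnaG-C in 5 mM potassium phosphate pH 7.4, 5 mM NaCl, 2 mM DTT, 10% D2O. Peptide was added from a 30 mM DMSO stock to final 0, 0.1, 0.3, 0.6 and 1 mM. SOFAST-HMQC spectra used 16 scans. Shift = sqrt[Δδ(1H)² + (Δδ(15N)/10)²], comparing no peptide with 1 mM.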

SSB = conditions: low salt conditions; cited from earlier work
[4] = 150 mM NaCl, 5 mM potassium phosphate, pH 7.4, 8% (w/v) glycerol, 25°C, SSB-Carb on DnaG-C

DnaG: full-length E. coli DnaG primase
sedimentation coefficient, free protein [1]: 3.4 S

EcoSSB: Escherichia coli single-stranded DNA-binding protein; concentrations given in tetramers
sedimentation coefficient, free protein [1]: 3.9 S

WMDFDDDIPF [SSB-Carb]
binding (association) constant KA by ITC (DnaG-C [2]; 5 mM NaCl, 5 mM potassium phosphate, pH 7.4, 8% (w/v) glycerol, 25°C, 1.04 mM SSB-Carb titrated into 46 µM DnaG-C): 240000 M⁻¹
binding enthalpy ΔH by ITC (DnaG-C [2]; 5 mM NaCl, 5 mM potassium phosphate, pH 7.4, 8% (w/v) glycerol, 25°C, SSB-Carb on DnaG-C): -12.4 kcal/mol
binding (association) constant KA by ITC (DnaG-C [2]; 150 mM NaCl, 5 mM potassium phosphate, pH 7.4, 8% (w/v) glycerol, 25°C, 1.08 mM SSB-Carb titrated into 46 µM DnaG-C): 74000 M⁻¹ and ~70000 M⁻¹
binding enthalpy ΔH by ITC (DnaG-C [2]; [4]): -9.87 kcal/mol
binding stoichiometry n by ITC (DnaG-C [2]; [4]): 0.89
change of affinity on increase of salt concentration (DnaG-C [2]; from 5 to 150 mM NaCl, DnaG-C/SSB-Carb interaction, ITC): decreases the affinity only by a factor of about three
chemical shift change of W522 side chain of DnaG-C (in words) (DnaG-C [3]): not only the chemical shifts of tryptophan 522 backbone change upon addition of SSB-Carb peptide but also those of the side chain
chemical shift change of W522 side chain of DnaG-C (in words) (DnaG-C [3]; listed as peptide): strong changes in chemical shift on peptide binding

χ: χ subunit of DNA polymerase III
increase in SSB-binding affinity in presence of ssDNA (SSB): 20 fold

B1: DnaG-C: amino acid residues 434–581 of DnaG, C-terminal helicase-binding domain (protein, UniProt P0ABS5 434-581, looked up, fragment)
chain: AAESGVSRPVPQLKRTTMRILIGLLVQNPELATLVPPLENLDENKLPGLGLFRELVNTCLSQPGLTTGQLLEHYRGTNNAATLEKLSMWDDIADKNIAEQTFTDSLNHMFDSLLELRQEELIARERTHGLSNEERLELWTLNQELAKK
modifications: helicase-binding domain
sedimentation coefficient, free protein [1]: 1.4 S

B2: DnaG-N: amino acid residues 1–433 of DnaG (protein, UniProt P0ABS5 1-433, looked up, fragment)
chain: MAGRIPRVFINDLLARTDIVDLIDARVKLKKQGKNFHACCPFHNEKTPSFTVNGEKQFYHCFGCGAHGNAIDFLMNYDKLEFVETVEELAAMHNLEVPFEAGSGPSQIERHQRQTLYQLMDGLNTFYQQSLQQPVATSARQYLEKRGLSHEVIARFAIGFAPPGWDNVLKRFGGNPENRQSLIDAGMLVTNDQGRSYDRFRERVMFPIRDKRGRVIGFGGRVLGNDTPKYLNSPETDIFHKGRQLYGLYEAQQDNAEPNRLLVVEGYMDVVALAQYGINYAVASLGTSTTADHIQLLFRATNNVICCYDGDRAGRDAAWRALETALPYMTDGRQLRFMFLPDGEDPDTLVRKEGKEAFEARMEQAMPLSAFLFNSLMPQVDLSTPDGRARLSTLALPLISQVPGETLRIYLRQELGNKLGILDDSQLERLMPK
sedimentation coefficient, free protein [1]: 2.9 S

— article PMC3632105 (Nucleic Acids Research, 2013)
